Measurements from different studies.
Each line is one published result; the experiments were not run side by side.
Target: Ephrin type-B receptor 2 (EPHB2, Homo sapiens, UniProt P29323)
One construct used (P29323 19-1055): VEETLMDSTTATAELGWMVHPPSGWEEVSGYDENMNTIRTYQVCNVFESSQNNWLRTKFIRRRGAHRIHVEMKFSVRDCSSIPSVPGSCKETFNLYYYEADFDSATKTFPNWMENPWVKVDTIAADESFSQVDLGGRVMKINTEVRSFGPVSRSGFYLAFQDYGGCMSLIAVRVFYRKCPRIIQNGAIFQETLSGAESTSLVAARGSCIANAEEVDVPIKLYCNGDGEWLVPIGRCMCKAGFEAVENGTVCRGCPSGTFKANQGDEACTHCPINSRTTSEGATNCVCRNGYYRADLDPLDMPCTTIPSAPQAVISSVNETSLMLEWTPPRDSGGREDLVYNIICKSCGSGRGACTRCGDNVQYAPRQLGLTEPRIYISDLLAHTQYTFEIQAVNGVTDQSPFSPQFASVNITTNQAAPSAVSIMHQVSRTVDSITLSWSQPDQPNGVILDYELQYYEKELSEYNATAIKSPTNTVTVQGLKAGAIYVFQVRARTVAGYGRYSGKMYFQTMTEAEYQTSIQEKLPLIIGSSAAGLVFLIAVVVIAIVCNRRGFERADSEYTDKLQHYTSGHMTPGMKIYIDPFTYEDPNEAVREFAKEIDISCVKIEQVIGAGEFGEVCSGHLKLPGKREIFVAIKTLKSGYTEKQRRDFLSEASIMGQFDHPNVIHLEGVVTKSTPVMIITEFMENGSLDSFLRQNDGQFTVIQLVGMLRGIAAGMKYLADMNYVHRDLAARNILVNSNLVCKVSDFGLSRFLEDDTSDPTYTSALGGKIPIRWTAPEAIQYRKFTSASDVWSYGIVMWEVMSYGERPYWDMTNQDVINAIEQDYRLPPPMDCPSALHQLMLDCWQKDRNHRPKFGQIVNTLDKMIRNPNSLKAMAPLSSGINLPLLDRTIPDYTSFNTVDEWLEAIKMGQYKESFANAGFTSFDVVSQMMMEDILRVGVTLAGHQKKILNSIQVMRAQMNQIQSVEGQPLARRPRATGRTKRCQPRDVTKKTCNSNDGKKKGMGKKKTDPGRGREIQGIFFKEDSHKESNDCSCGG

The remaining binding of `FC(F)(F)c1ccc2c(c1)nc(-c1cccnc1)n2C1CC1` is reported as 83% (cell-free assay; competition with immobilised ligand; 1 µM).
With `CCN(CC)CCNC(=O)c1c(C)[nH]c(/C=C2\C(=O)Nc3ccc(F)cc32)c1C` the inhibition was 2% (enzyme activity; inhibitor; 0.3 µM).
With `COc1cc2ncnc(Nc3ccc(Oc4ccccc4)c(C)c3C)c2cc1OC` the inhibition was 6% (enzyme activity; inhibitor; 1 µM).
`Cc1ccc(NC(=O)c2ccc(CN3CCN(C)CC3)cc2)cc1Nc1nc(-c2cccnc2)cs1` gave a remaining signal of 95.3% (cell-free assay; 0.5 µM).
`C[C@H](c1ccnc(Nc2nc3ccc(-c4cc(N(C)C)ncn4)cc3[nH]2)c1)N1CCN(C(=O)CC(F)(F)F)CC1` has a remaining binding of 93% (cell-free assay; competition with immobilised ligand; 0.1 µM).
The activity vs control of `COc1cc(/C=C/C(=O)CC(=O)/C=C/c2ccc(O)c(OC)c2)ccc1O` is reported as 111% (enzyme activity; inhibitor; 1 µM).
`CN(C)C1CCN(CC#Cc2nn(C3CCCC3)c3nc(NCc4ccccc4)ncc23)C1` (stereo not shown) gave an inhibition of 8% (enzyme activity; inhibitor; FRET; 1 µM).
With `COc1ccc(COc2ccc(Cc3cnc(N)nc3N)cc2OC)cc1` the remaining signal was 87.4% (cell-free assay; 0.5 µM).
For `Cn1c(=O)n(-c2ccc(C(C)(C)C#N)cc2)c2c3cc(-c4cnc5ccccc5c4)ccc3ncc21`, the remaining activity was 77% (enzyme activity; inhibitor; 10 µM).
With `Cc1ccc(Nc2nccc(N(C)c3ccc4c(C)n(C)nc4c3)n2)cc1S(N)(=O)=O` the inhibition was 44% (enzyme activity; inhibitor; 10 µM).
For `Cc1cc(NC(=O)c2cccc3cc(-c4cccc5[nH]nc(N)c45)ccc23)ccc1F`, the activity vs control was 102% (enzyme activity; inhibitor; 0.1 µM).
`CNC(=O)Nc1ccc2c(c1)[C@@]1(CC2)OC(=O)N(CC(=O)N(Cc2ccc(F)cc2)[C@@H](C)C(F)(F)F)C1=O` has a remaining binding of 87% (cell-free assay; competition with immobilised ligand; 1 µM).
For `O=C(Nc1cnn(-c2csc(C(=O)NC3COC3)c2)c1)Nc1c(F)cccc1Cl`, the remaining activity was 99.9% (enzyme activity; inhibitor; 5 µM).
With `CCOc1cc(-c2nncn2C)ccc1Nc1ncc2cc(C)nc(NCC(C)(C)C)c2n1` the inhibition was < 15% (enzyme activity; inhibitor; FRET; 1 µM).
The remaining activity of `COc1cc(Nc2cnc(C#N)c(O[C@H](C)CN(C)C)n2)ncc1-c1cnn(C)c1` is reported as 63% (enzyme activity; inhibitor; radiometric; 10 µM).
The remaining signal of `COc1cc2ncnc(Nc3ccc(F)c(Cl)c3)c2cc1OCCCN1CCOCC1` is reported as 87.7% (cell-free assay; 0.5 µM).
With `O=C(NS(=O)(=O)c1ccc(NCC2CCOCC2)c([N+](=O)[O-])c1)c1ccc(N2CCN(Cc3ccc(C(F)(F)F)cc3-c3ccc(Cl)cc3)CC2)cc1Oc1cnc2[nH]ccc2c1` the remaining binding was 100% (cell-free assay; competition with immobilised ligand; 1 µM).
With `CNC(=O)c1cc(Oc2ccc(NC(=O)Nc3ccc(Cl)c(C(F)(F)F)c3)cc2)ccn1` the inhibition was 95% (enzyme activity; inhibitor; 10 µM).
For `N#CCCc1ccc2c(c1)-c1[nH]c3ccc([N+](=O)[O-])cc3c1CC(=O)N2`, the remaining signal was 98.5% (cell-free assay; 0.5 µM).
For `CN1CC(Oc2cnc(C#N)cc2-c2ccn3nc(NC(=O)C4CC4)cc3c2)C1`, the inhibition was 4% (enzyme activity; inhibitor; 1 µM).
`CC(C)(O)c1cncc(-c2nc3ccc(F)cc3n2C2CC2)c1` has a remaining binding of 99% (cell-free assay; competition with immobilised ligand; 1 µM).
For `CC(C)(O)[C@H]1CC[C@H](Nc2ccc3ncc(-c4cccc(C(F)(F)F)c4)n3n2)CC1`, the remaining activity was 93.5% (enzyme activity; inhibitor; 1 µM).
For `O=C(NCc1ncc(C(F)(F)F)cc1Cl)c1ccc2c(c1)C1(CCS(=O)(=O)CC1)[C@H](C1CC1)N2S(=O)(=O)c1ccc(F)cc1`, the remaining binding was 100% (cell-free assay; competition with immobilised ligand; 1 µM).
For `Nc1ncnc2occ(-c3ccc(NC(=O)Nc4cc(C(F)(F)F)ccc4F)cc3)c12`, the remaining signal was 0% (cell-free assay; 20 µM).
`CC(C)CC(=O)N1CCc2nc(-c3ccc(Br)cc3)nc(N(C)Cc3ccccc3)c2C1` gave a remaining binding of 80% (cell-free assay; competition with immobilised ligand; 0.1 µM).
The inhibition of `COc1cccc2c(NCc3ccccc3)nc(-n3c(N)nc4ccccc43)nc12` is reported as 8.3% (target engagement in cells; inhibitor; chemoproteomics; 20 mM).
For `CN(C)c1ncnc(-c2ccc3nc(Nc4cc(CN5CCN(C(=O)CC(F)(F)F)CC5)ccn4)[nH]c3c2)c1Cl`, the remaining binding was 100% (cell-free assay; competition with immobilised ligand; 1 µM).
`Cc1ccc(C(=O)NCc2ccsc2)cc1C#Cc1cn(C(C)C)c2ncnc(N)c12` has an activity vs control of 2% (enzyme activity; inhibitor; 1 µM).
